According to ChEMBL document CHEMBL1140082, “Design, synthesis, and biological evaluation of potent c-Met inhibitors” (J Med Chem, 2008):
One block for each compound: values may come before it.

Tests used:
[1] = molecular target: Hepatocyte growth factor receptor (Homo sapiens, UniProt P08581); experiment: Inhibition of cMet by HTRF assay
[2] = molecular target: Vascular endothelial growth factor receptor 1 (Homo sapiens, UniProt P17948); experiment: Inhibition of Flt1 kinase
[3] = molecular target: Mitogen-activated protein kinase 9 (Homo sapiens, UniProt P45984); experiment: Inhibition of JNK2
[4] = molecular target: cAMP-dependent protein kinase catalytic subunit alpha (Homo sapiens, UniProt P17612); experiment: Inhibition of PKAalpha
[5] = molecular target: Vascular endothelial growth factor receptor 2 (Homo sapiens, UniProt P35968); experiment: Inhibition of phosphorylated KDR by HTRF assay
How it was run: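 HTRF assay against KDR kinase with 10-point serial dilution. ATP at two-thirds of the experimentally determined Km (Eadie-Hofstee and Lineweaver-Burke). Ki derived from the IC50.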

[6] = Inhibition of IGFR
Mus musculus = experiment: Inhibition of human recombinant HGF-induced cMet phosphorylation in po or ip dosed BALB/c mouse liver after 2 hrs
[7] = Inhibition of FGFRK
Angiopoietin-1 receptor = Angiopoietin-1 receptor (Homo sapiens, UniProt Q02763); experiment: Inhibition of Tie2 kinase
[8] = molecular target: Serine/threonine-protein kinase pim-1 (Homo sapiens, UniProt P11309); experiment: Inhibition of PIM1 kinase
[9] = molecular target: Serine/threonine-protein kinase pim-2 (Homo sapiens, UniProt Q9P1W9); experiment: Inhibition of PIM2 kinase
[10] = molecular target: Vascular endothelial growth factor receptor 3 (Homo sapiens, UniProt P35916); experiment: Inhibition of Flt4 kinase
Aurora kinase A = molecular target: T1, Aurora kinase A (Homo sapiens, UniProt O14965); experiment: Inhibition of Aurora2
T1 sequence (O14965 whole entry): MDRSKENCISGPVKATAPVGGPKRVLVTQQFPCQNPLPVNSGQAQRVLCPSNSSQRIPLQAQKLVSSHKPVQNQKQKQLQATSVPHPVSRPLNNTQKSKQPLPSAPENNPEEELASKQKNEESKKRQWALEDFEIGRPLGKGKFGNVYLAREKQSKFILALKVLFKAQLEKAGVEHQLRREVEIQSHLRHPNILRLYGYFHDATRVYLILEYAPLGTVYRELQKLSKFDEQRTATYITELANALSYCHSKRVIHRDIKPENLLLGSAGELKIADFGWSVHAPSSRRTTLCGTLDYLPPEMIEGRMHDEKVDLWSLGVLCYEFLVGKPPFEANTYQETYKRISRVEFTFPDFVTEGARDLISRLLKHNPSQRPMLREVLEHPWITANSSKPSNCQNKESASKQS

[11] = molecular target: RAC-alpha serine/threonine-protein kinase (Homo sapiens, UniProt P31749); experiment: Inhibition of PKBalpha
[12] = molecular target: Ribosomal protein S6 kinase alpha-5 (Homo sapiens, UniProt O75582); experiment: Inhibition of MSK1
[13] = molecular target: Macrophage-stimulating protein receptor (Homo sapiens, UniProt Q04912); experiment: Inhibition of phosphorylated RON
[14] = Inhibition of P38 kinase
[15] = molecular target: Tyrosine-protein kinase Lck (Homo sapiens, UniProt P06239); experiment: Inhibition of LCK
[16] = molecular target: Tyrosine-protein kinase JAK2 (Homo sapiens, UniProt O60674); experiment: Inhibition of JAK2
[17] = molecular target: T2, Tyrosine-protein kinase JAK3 (Homo sapiens, UniProt P52333); experiment: Inhibition of JAK3
T2 sequence (P52333 whole entry): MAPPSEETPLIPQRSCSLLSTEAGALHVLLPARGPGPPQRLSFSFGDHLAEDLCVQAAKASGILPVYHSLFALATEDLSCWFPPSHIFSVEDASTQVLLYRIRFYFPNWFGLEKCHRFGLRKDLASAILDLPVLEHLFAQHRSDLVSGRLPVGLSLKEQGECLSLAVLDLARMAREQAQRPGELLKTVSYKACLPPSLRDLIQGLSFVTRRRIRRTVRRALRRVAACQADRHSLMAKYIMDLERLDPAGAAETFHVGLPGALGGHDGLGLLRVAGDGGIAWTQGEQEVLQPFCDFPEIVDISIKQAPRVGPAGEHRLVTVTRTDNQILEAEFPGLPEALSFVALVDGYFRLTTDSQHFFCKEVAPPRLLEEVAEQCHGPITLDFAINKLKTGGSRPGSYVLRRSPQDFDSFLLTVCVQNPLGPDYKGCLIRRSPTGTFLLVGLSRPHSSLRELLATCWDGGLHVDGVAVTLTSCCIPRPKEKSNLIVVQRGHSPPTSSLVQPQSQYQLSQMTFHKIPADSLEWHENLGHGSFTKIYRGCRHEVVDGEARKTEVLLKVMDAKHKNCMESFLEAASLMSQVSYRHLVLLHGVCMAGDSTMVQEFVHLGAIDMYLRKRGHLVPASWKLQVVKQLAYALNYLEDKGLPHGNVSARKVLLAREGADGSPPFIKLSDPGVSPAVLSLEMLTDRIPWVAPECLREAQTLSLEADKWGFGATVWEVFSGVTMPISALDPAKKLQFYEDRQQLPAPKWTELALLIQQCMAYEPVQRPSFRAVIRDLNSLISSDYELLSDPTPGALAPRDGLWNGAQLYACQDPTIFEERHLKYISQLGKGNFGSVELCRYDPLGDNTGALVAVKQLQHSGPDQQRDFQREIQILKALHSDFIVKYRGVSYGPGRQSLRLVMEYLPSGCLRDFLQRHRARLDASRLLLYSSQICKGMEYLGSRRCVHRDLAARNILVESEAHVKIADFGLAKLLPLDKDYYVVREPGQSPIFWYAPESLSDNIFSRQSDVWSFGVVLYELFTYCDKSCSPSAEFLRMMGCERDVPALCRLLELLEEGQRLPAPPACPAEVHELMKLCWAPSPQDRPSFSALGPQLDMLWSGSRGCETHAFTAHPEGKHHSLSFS

[18] = molecular target: Tyrosine-protein kinase BTK (Homo sapiens, UniProt Q06187); experiment: Inhibition of BTK
[19] = molecular target: Mitogen-activated protein kinase 3 (Homo sapiens, UniProt P27361); experiment: Inhibition of ERK1
[20] = Volume of distribution in iv dosed rat; format: ADME, organism-based; conditions: in vivo
[21] = molecular target: Tyrosine-protein kinase ZAP-70 (Homo sapiens, UniProt P43403); experiment: Inhibition of ZAP70
[22] = molecular target: Fibroblast growth factor receptor 2 (Homo sapiens, UniProt P21802); experiment: Inhibition of FGFRK2
[23] = molecular target: Cyclin-dependent kinase 5 (Homo sapiens, UniProt Q00535); experiment: Inhibition of CDK5
[24] = Clearance in iv dosed rat; format: ADME, organism-based; conditions: in vivo
[25] = Half life in iv dosed rat; format: ADME, organism-based; conditions: in vivo
[26] = molecular target: Ribosomal protein S6 kinase beta-1 (Homo sapiens, UniProt P23443); experiment: Inhibition of P70S6
[27] = Bioavailability in iv dosed rat; format: ADME, organism-based; conditions: in vivo
[28] = molecular target: Macrophage colony-stimulating factor 1 receptor (Homo sapiens, UniProt P07333); experiment: Inhibition of cFMS kinase
[29] = molecular target: Hepatocyte growth factor receptor c-Met (Mus musculus) (UniProt P16056); experiment: Inhibition of human recombinant HGF-mediated cMet phosphorylation in mouse CT26 cells

- Ki [1]: 38 nM
Compound: COc1cc2nccc(Oc3ccc(-c4cnc(Nc5cccc(F)c5)n(C)c4=O)cc3F)c2cc1OC

- Ki [5]: 382 nM
- Ki [6]: 70 nM
Compound: COc1cc2nccc(Oc3ccc(-c4cnc(Nc5ccc(F)cc5)n(C)c4=O)cc3F)c2cc1OC

- Ki [1]: 72 nM
Compound: COc1cc2nccc(Oc3ccc(-c4cnc(C(N)c5ccccc5)n(C)c4=O)cc3F)c2cc1OC (stereo unspecified)

The remaining lines, values behind:

Compound: COc1cc2c(Oc3ccc(-c4cnc(Cc5ccccc5)n(C)c4=O)cc3F)ccnc2cc1OCCCN1CCOCC1
- IC50 [2]: > 1000 nM
- IC50 [3]: > 100000 nM
- IC50 [4]: > 100000 nM
- Ki [5]: 422 nM
- Ki [6]: 1450 nM
- ED90 (Mus musculus): 100 mg/kg
- IC50 [7]: > 1000 nM
- IC50 (Angiopoietin-1 receptor): 285 nM
- IC50 [8]: > 30000 nM
- IC50 [9]: > 25000 nM
- IC50 [10]: 120 nM
- IC50 (Aurora kinase A): 116 nM
- IC50 [11]: > 100000 nM
- IC50 [12]: > 100000 nM
- Ki [13]: 195 nM
- IC50 [14]: > 25000 nM
- IC50 [15]: 8 nM
- Ki [1]: 8.9 nM
- IC50 [16]: > 25000 nM
- IC50 [17]: > 8300 nM
- IC50 [18]: 19 nM
- IC50 [19]: > 100000 nM
- Vd [20]: 3.4 L/kg
- IC50 [21]: > 5400 nM
- IC50 [22]: > 1000 nM
- IC50 [23]: > 100000 nM
- clearance [24]: 9.33 mL/min/kg
- half-life [25]: 2.4 h
- IC50 [26]: 10000 nM
- bioavailability [27]: 100%
- IC50 [28]: 37 nM

Compound: COc1cc2nccc(Oc3ccc(-c4ccc(Cc5ccccc5)nn4)cc3F)c2cc1OC
- Ki [5]: 56 nM
- Ki [1]: 201 nM

Compound: COc1cc2c(Oc3ccc(-c4cnc(Cc5ccc(F)cc5)n(C)c4=O)cc3F)ccnc2cc1OCCCN1CCOCC1
- Ki [5]: > 3000 nM
- Ki [6]: 860 nM
- IC50 [29]: 196 nM
- Ki [1]: 17 nM
